Assay results collected from several papers.
Each line is one published result; the experiments were not run side by side. ≈ marks a conversion by molar mass, not a printed value.
Organism: Mycobacterium tuberculosis
Observed: microbial growth

CC(C)(O)c1ccc(OCCc2cccc(F)c2)c(C(N)=O)c1
IC50: 2.7 µM

NC(=S)c1cncc(Cn2c(=S)[nH]c3cc(CO)c(Cl)cc3c2=O)c1
MIC90 (H37RV): 4.61 µM

CCCCCCC#Cc1cncc(-c2nnc(SCCCn3ccc(=O)[nH]c3=O)n2C)c1
IC50 (resazurin; ERDMAN): 25 µM

COc1ccc(-c2cc(C(F)(F)F)c3c(N)c(C(=O)N4CC5(CCOC5)C4)sc3n2)cc1
IC50 (H37RV): 24 µM

NCC[C@H](O)C(=O)N[C@@H]1C[C@H](N)[C@@H](O[C@H]2O[C@H](CN)[C@@H](O)[C@H](O)[C@H]2O)[C@H](O)[C@H]1O[C@H]1O[C@H](CO)[C@@H](O)[C@H](N)[C@H]1O
MIC50: 0.25 µg/mL (≈ 0.427 µM)

CCC(NC(=O)c1sc2nc(-c3ccc(OC)cc3)cc(C(F)(F)F)c2c1N)c1ccccc1 (stereo not shown)
IC50 (H37RV): 0.55 µM

CO[C@H]1/C=C/O[C@@]2(C)Oc3c(C)c(O)c4c(O)c(c(/C=N/N5CCN(C)CC5)c(O)c4c3C2=O)NC(=O)/C(C)=C\C=C\[C@H](C)[C@H](O)[C@@H](C)[C@@H](O)[C@@H](C)[C@H](OC(C)=O)[C@@H]1C
MIC90 (H37RA): 0.01 µM

CCCCCCC#Cc1cncc(-c2nnc(SCc3ccc([N+](=O)[O-])cc3)n2CCCN)c1
IC50 (resazurin; ERDMAN): 20 µM

Clc1ccc(CCNc2cc(-c3ccco3)nc3nncn23)cc1
MIC (H37RV): 4.8 µM

CCCCCCC#Cc1cncc(-c2nnc(SCc3ccc([N+](=O)[O-])o3)n2CCO)c1
IC50 (resazurin; ERDMAN): 1.3 µM

O=c1c2cc(Cl)cnc2[nH]c(=S)n1Cc1cccnc1
MIC90 (H37RV): > 100 µM

CCc1cc(=O)c2c(OCC(O)CNC(C)C)c3ccoc3c(OC)c2o1 (stereo not shown)
MIC (resazurin; 21 days): 16 µg/mL

NNC(=O)c1ccncc1
MIC50: 0.1 µg/mL (≈ 0.729 µM)

CCN(CC)C(=O)c1sc2ncccc2c1N
IC50 (H37RV): > 100 µM

CC[C@@H](CO)NCCN[C@@H](CC)CO
MIC (resazurin; H37RV; 21 days): 0.25 µg/mL

Cc1ccc(CCNc2cc(-c3ccc(Cl)s3)nc3nncn23)cc1
MIC (H37RV): 4.8 µM

COc1ccc(-c2cc(C(F)(F)F)c3c(N)c(C(=O)N4CCCC4)sc3n2)cc1
IC50 (H37RV): > 50 µM

CCCCCCC#Cc1cncc(-c2nnc(SCc3cc([N+](=O)[O-])cc([N+](=O)[O-])c3)n2CCCN)c1
IC50 (resazurin; ERDMAN): 3.2 µM

Nc1c(C(=O)NCc2ccccc2)sc2nc(-c3ccccc3)ccc12
IC50 (H37RV): 42 µM

CC(c1cccnc1)n1c(=S)[nH]c2ccc(Cl)cc2c1=O (stereo not shown)
MIC90 (H37RV): 66.2 µM

Nc1c(C(=O)NCc2ccc(F)cc2)sc2nc(-c3ccccc3)ccc12
IC50 (H37RV): > 100 µM

Cc1ccc(CCNc2cc(-c3ccc(C)o3)nc3nncn23)cc1
MIC (H37RV): 0.36 µM

O=c1c2cc(Cl)ccc2[nH]c(=S)n1Cc1ccc(-n2cccn2)nc1
MIC90 (H37RV): > 100 µM

c1ccc(-c2cc(NCCC34CC5CC(CC(C5)C3)C4)n3ncnc3n2)nc1
MIC (H37RV): 12 µM

CCCCCCC#Cc1cncc(-c2nnc(SCc3ccc(Cl)cc3)n2CCO)c1
IC50 (resazurin; ERDMAN): 49 µM

Cc1cccc(NC(=O)c2sc3nc(-c4cccs4)cc(C(F)(F)F)c3c2N)c1C
IC50 (H37RV): > 100 µM

NNC(=O)c1ccncc1
MIC (resazurin; 21 days): 0.5 µg/mL

CC(C)c1ccc(Cn2c(=S)[nH]c3ccc(Cl)cc3c2=O)cn1
MIC90 (H37RV): > 100 µM

FC(F)(F)c1ccc(CCNc2cc(-c3cccs3)nc3nncn23)cc1
IC90 (H37RV): 310 nM

O=c1c2cc(C(F)(F)F)ncc2[nH]c(=S)n1Cc1cccnc1
MIC90 (H37RV): 45.5 µM

O=C(Cc1ccccc1)Nc1cc(-c2ccccn2)nc2nncn12
IC90 (H37RV): 2000 nM

COC(=O)OCc1cc2[nH]c(=S)n(Cc3cncnc3)c(=O)c2cc1Cl
MIC90 (H37RV): 1.84 µM

Cc1ccc(CCNc2cc(-c3nccs3)nc3nncn23)cc1
MIC (H37RV; 5 days): 32 µM

COc1ccc(-c2cc(C(F)(F)F)c3c(N)c(C(=O)N4CC(F)(F)C4)sc3n2)cc1
IC50 (H37RV): > 50 µM

N#Cc1cncc(Cn2c(=S)[nH]c3cc(CO)c(Cl)cc3c2=O)c1
MIC90 (H37RV): 2.7 µM

Cc1ccc(-c2cc(NCCc3ccc(C(F)(F)F)cc3)n3cnnc3n2)o1
MIC (H37RV): 0.37 µM

CO[C@H]1/C=C/O[C@@]2(C)Oc3c(C)c(O)c4c(O)c(c(/C=N/N5CCN(C)CC5)c(O)c4c3C2=O)NC(=O)/C(C)=C\C=C\[C@H](C)[C@H](O)[C@@H](C)[C@@H](O)[C@@H](C)[C@H](OC(C)=O)[C@@H]1C
MIC90 (H37RV): 0.12 µg/mL
